These results are taken from the RNAGym collection of RNA variant scans (doi:10.1038/s41586-018-0170-7).

To fix the notation:
B1: tRNA (parent)
chain: GUUCCGUUGGCGUAAUGGUAACGCGUCUCCCUCCUAAGGAGAAGACUGCGGGUUCGAGUCCCGUACGGAACG

Variants of B1 are the subject of the series. The series is described as follows: yeast fitness, log relative to wild type (ln ratio); higher = fitter; tRNA-Arg(CCU), competitive growth, 37 C, 1 M NaCl. The essentials: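 A combinatorial tRNA-Arg(CCU) variant library was carried on a HIS3 centromeric plasmid in BY4742 lacking the chromosomal gene, from two independent transformations. Pools grew 4 generations in SC-HIS at 30 °C, then ~6.5 generations (~26.5 h) in SC-HIS 1M NaCl at 37 °C, with three outputs per input. Variants were counted by 125 bp paired-end Illumina sequencing. Fitness is ln of each genotype's generations (OD-scaled log2 output/input frequency, inverse-variance weighted across replicates) over the wild-type's.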
With G1A U2G G6U A43C C66U A69G A70U, the “yeast fitness (ln)” value was -0.255.

For U2C A43C C46U A69G A70U, the “yeast fitness (ln)” value is -0.144.

Take U2C C27U A43C C46U C66U A69G A70U: the “yeast fitness (ln)” value is -0.259.

For G1A U2G C27U A43C C46U C66U A70G C71U, the “yeast fitness (ln)” value was -0.318.

Regarding G1A U2G G6A C27U A43C C66U A69G A70G C71U, the “yeast fitness (ln)” value was -0.563.

On to G1A U2G G6U C46U C66U A69G C71U, for which the “yeast fitness (ln)” value is -0.466.

As for G1A G6U C66A A70U C71U, the “yeast fitness (ln)” value was -0.159.

In the case of U2C G6U C27U C46U C66A C71U, the “yeast fitness (ln)” value is -0.0782.

Turning to U2G G6A A43C C46U C66A A70U C71U, the “yeast fitness (ln)” value is -0.227.

Turning to G1A U2C C46U C66U, the “yeast fitness (ln)” value was -0.00756.

As to A43C C66A C71U, the “yeast fitness (ln)” value is -0.117.

On to G1A U2G G6A A43C C66U A69G A70G C71U, for which the “yeast fitness (ln)” value was -0.612.

Consider U2C G6U C27U A70U C71U, for which the “yeast fitness (ln)” value was -0.136.

As for U2C G6A C66U, the “yeast fitness (ln)” value came out at 0.00772.

Turning to G1A G6U C27U A69G A70U C71U, the “yeast fitness (ln)” value is -0.505.

C27U C66A A69G A70U: the “yeast fitness (ln)” value is -0.15.

Consider U2G G6U A70G, for which the “yeast fitness (ln)” value was -0.0649.

Regarding U2C G6A A43C C46U A69G A70G, the “yeast fitness (ln)” value was -0.241.

For U2C C46U A70G, the “yeast fitness (ln)” value is 0.000328.

For the variant G6A C27U C66U A69G A70G, the “yeast fitness (ln)” value is -0.368.

For U2C G6A C27U A43C C46U C66A A69G A70G C71U, the “yeast fitness (ln)” value was -0.19.

U2C G6A A70G: the “yeast fitness (ln)” value was -0.0119.

For G6A C27U C46U C66U, the “yeast fitness (ln)” value was -0.0122.

For U2G C46U C66A A69G A70G C71U, the “yeast fitness (ln)” value is -0.139.

Take U2C C46U A69G A70G C71U: the “yeast fitness (ln)” value was -0.0139.

On to U2G C27U A43C C46U C66U C71U, for which the “yeast fitness (ln)” value is -0.292.

On to G1A C27U A69G A70U, for which the “yeast fitness (ln)” value is -0.216.

For U2G G6A C66A A69G A70U C71U, the “yeast fitness (ln)” value was -0.31.

With G1A G6U C46U A69G A70U C71U, the “yeast fitness (ln)” value was -0.321.

Turning to U2C G6A A43C C46U C66A A70G, the “yeast fitness (ln)” value was -0.123.

As to G1A G6A C27U A70U, the “yeast fitness (ln)” value is -0.293.

With G6A A43C C46U A70U C71U, the “yeast fitness (ln)” value was -0.151.

Take G6A C27U C66U A69G A70U C71U: the “yeast fitness (ln)” value was -0.462.

For G1A U2G G6U A43C A70G, the “yeast fitness (ln)” value is -0.263.

Take G1A U2C G6U C27U C46U C66U A69G A70G C71U: the “yeast fitness (ln)” value was -0.699.

With U2G G6U C27U A69G A70G C71U, the “yeast fitness (ln)” value was -0.363.

As to U2C C27U C46U C66U A70G C71U, the “yeast fitness (ln)” value was -0.075.

Take U2G C27U C66A A70G C71U: the “yeast fitness (ln)” value was -0.201.

With U2G A43C C71U, the “yeast fitness (ln)” value was -0.102.

As to G1A U2G C27U A43C, the “yeast fitness (ln)” value was -0.182.

Turning to G1A C27U C46U C66U A69G C71U, the “yeast fitness (ln)” value was -0.311.

As for G1A U2C G6A C27U A43C C46U C66U A69G A70G, the “yeast fitness (ln)” value is -0.0972.

Regarding G6A C27U A43C C46U C66A A70G, the “yeast fitness (ln)” value is -0.191.

For G1A G6A C27U C46U C66U C71U, the “yeast fitness (ln)” value is -0.0279.

For the variant G1A U2C C27U A43C A69G A70G C71U, the “yeast fitness (ln)” value was -0.0597.

On to G6U C27U A43C C66A A69G C71U, for which the “yeast fitness (ln)” value was -0.333.

As to G1A U2G G6U A43C C46U A70U, the “yeast fitness (ln)” value is -0.235.

Consider U2G G6U C27U C46U A69G A70U, for which the “yeast fitness (ln)” value is -0.153.

Consider G1A U2G G6A C46U C66U A70G C71U, for which the “yeast fitness (ln)” value is -0.517.

Consider G1A U2C G6A C27U C66U A70G C71U, for which the “yeast fitness (ln)” value was -0.0371.

As to G1A G6U A43C C46U C66U A70U, the “yeast fitness (ln)” value was -0.259.

With G1A U2C G6U A43C C46U C66U A70U C71U, the “yeast fitness (ln)” value was -0.235.

In the case of G1A U2G C27U A69G C71U, the “yeast fitness (ln)” value was -0.251.

Take C27U C46U C66A A69G C71U: the “yeast fitness (ln)” value is -0.262.

For the variant G1A U2C G6U C27U C46U A69G C71U, the “yeast fitness (ln)” value was -0.166.

For G1A C46U C66A A69G A70G, the “yeast fitness (ln)” value is -0.183.

Turning to G1A G6U A43C C46U A69G A70U C71U, the “yeast fitness (ln)” value is -0.434.

For G6U A43C C46U A70U C71U, the “yeast fitness (ln)” value is -0.225.

As for G1A U2G G6A C46U C66U A69G A70G, the “yeast fitness (ln)” value is -0.18.

As for G1A C27U C66A, the “yeast fitness (ln)” value was -0.123.

For the variant U2C C27U C46U C66A A69G A70G C71U, the “yeast fitness (ln)” value is -0.106.

As to G1A U2G G6U C27U C46U C66A C71U, the “yeast fitness (ln)” value was -0.175.

G1A A43C A69G A70U: the “yeast fitness (ln)” value was -0.257.

Take U2C A43C C46U C66U A69G A70G: the “yeast fitness (ln)” value was -0.0788.

For the variant A43C C46U A69G, the “yeast fitness (ln)” value came out at 0.00452.

Turning to U2C G6U C27U C66U, the “yeast fitness (ln)” value was -0.0859.

On to U2C G6A C27U, for which the “yeast fitness (ln)” value is -0.0332.

As to U2G G6A C27U C66A A69G A70U C71U, the “yeast fitness (ln)” value is -0.499.

As for U2G C27U A43C C46U C66U A70U C71U, the “yeast fitness (ln)” value is -0.265.

Turning to U2C C27U A43C C66U, the “yeast fitness (ln)” value was -0.15.

Regarding U2C G6U C66A, the “yeast fitness (ln)” value was -0.00733.

In the case of U2G G6A A43C, the “yeast fitness (ln)” value was -0.0921.

On to G1A U2G G6U C27U C66U A69G A70G C71U, for which the “yeast fitness (ln)” value is -0.446.

U2G G6U C27U A43C A70U C71U: the “yeast fitness (ln)” value is -0.324.

As to G1A U2C G6A C27U A43C C46U A70G, the “yeast fitness (ln)” value was determined as 0.0488.

As to U2C A43C C46U A70U, the “yeast fitness (ln)” value is -0.0182.

In the case of G1A U2G G6A C46U C66A A70U, the “yeast fitness (ln)” value is -0.189.

Regarding G1A G6A C46U A70U, the “yeast fitness (ln)” value is -0.103.

As for U2C G6A C66U C71U, the “yeast fitness (ln)” value was -0.28.

Take U2C G6A C46U C66A A70U: the “yeast fitness (ln)” value is -0.067.

As to U2G G6U C27U A43C C66A A69G A70G C71U, the “yeast fitness (ln)” value was -0.371.

For U2G A43C C46U C66A A69G A70U C71U, the “yeast fitness (ln)” value was -0.443.

As for G6U A43C C46U C66U A70U C71U, the “yeast fitness (ln)” value was -0.359.
